The text below walks through data of ChEMBL document CHEMBL1132952, “2D QSAR modeling and preliminary database searching for dopamine transporter inhibitors using genetic algorithm variable selection of Molconn Z descriptors” (J Med Chem, 2000).

Structures are written as SMILES.

The target of one experiment is Sodium-dependent dopamine transporter (Rattus norvegicus) (UniProt P23977). Description: Binding affinity to Dopamine transporter (DAT) using [3H]WIN-35428 at 1 uM. Summed up: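 Rat striatal membranes (male Sprague-Dawley, 200-225 g) in modified Krebs-HEPES buffer, pH 7.4. Each tube held 2.5 mg tissue (original wet weight) and 1.5 nM [3H]WIN 35,428. Membranes were preincubated 5 min with or without 1 μM test compound, in triplicate, then incubated 60 min on ice. Nonspecific binding was taken with 0.1 mM cocaine·HCl. Filtration through BSA-presoaked GF/B filters, scintillation counting.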
Chain of Sodium-dependent dopamine transporter (Rattus norvegicus) (P23977 whole entry): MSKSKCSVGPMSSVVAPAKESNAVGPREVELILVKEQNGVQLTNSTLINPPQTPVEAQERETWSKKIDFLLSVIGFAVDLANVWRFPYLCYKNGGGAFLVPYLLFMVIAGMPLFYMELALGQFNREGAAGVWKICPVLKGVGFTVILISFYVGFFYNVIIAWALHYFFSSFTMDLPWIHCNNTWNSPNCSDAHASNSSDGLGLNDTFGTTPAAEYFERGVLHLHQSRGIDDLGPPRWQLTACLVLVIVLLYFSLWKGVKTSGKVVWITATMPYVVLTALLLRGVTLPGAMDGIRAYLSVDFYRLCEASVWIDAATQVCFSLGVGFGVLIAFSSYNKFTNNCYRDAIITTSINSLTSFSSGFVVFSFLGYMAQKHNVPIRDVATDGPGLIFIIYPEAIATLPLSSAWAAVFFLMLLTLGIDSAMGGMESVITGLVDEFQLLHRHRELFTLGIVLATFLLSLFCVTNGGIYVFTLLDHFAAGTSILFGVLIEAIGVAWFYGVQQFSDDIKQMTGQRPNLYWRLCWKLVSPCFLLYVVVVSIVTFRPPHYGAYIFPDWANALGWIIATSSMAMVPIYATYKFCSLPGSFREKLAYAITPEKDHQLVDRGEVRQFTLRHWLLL
Turning to `O=C1c2ccccc2CC1CN1CCCCC1` (stereo not given), the Specific binding was determined as 89.9%.
`Clc1ccc(C2NCCNCc3ccccc32)cc1` (stereo not given) came in with a Specific binding of 54.3%.
For `CN1CCC(OC(c2ccccc2)c2ccc(Cl)cc2)C1` (stereo not given), the Specific binding amounted to 8.43%.
Compound `CC(C(OC(=O)C1c2ccccc2-c2ccccc21)c1ccccc1)N(C)C` (stereo not given) had a Specific binding of 19%.
Regarding `COc1cc(NCCN(CC(C)C)CC(C)C)c2ncccc2c1`, the Specific binding stood at 81.6%.
`CCOC(=O)N1CCN(Cc2c[nH]c3ccccc23)CC1`: the Specific binding worked out at 88.5%.
Still for that read-out and setting: then `CC(CN1CCCC1)OC(=O)C(c1ccccc1)C1C=CCC1` (stereo not given), with 49.7%; and `c1ccc2c(CN3CCOCC3)c[nH]c2c1`, with 88.1%.
The compound `c1ccc(C(CN2CCCCC2)OCc2cccs2)cc1` (stereo not given) yielded a Specific binding of 42.1%.
Same read-out and setting: then `O=C1N2CCNc3ccccc3C(c3ccccc3)N1CC2` (stereo not given), with 55.8%; and `CCCCN(CCCC)CCC(=O)c1cc(-c2ccccc2)oc1-c1ccccc1`, with 93.4%.

The target in another experiment is Sodium-dependent dopamine transporter (Rattus norvegicus, UniProt P23977).
Chain of Sodium-dependent dopamine transporter (P23977 whole entry): as above
As for `CC[C@H]1CC2[C@@H](CC(=O)OC)[C@@H](Cc3ccccc3)CC1N2C` (stereo not given in full), the Ki is 309 nM.
As for `CCCN1CCCC(c2ccc(O)cc2)C1` (stereo not given), the Ki was 562 nM.
As to `CCC[C@H]1CC2[C@@H](CC(=O)OC)[C@@H](Cc3ccccc3)CC1N2C` (stereo not given in full), the inhibitory constant (Ki) is 4170 nM.
Still for that read-out and setting: in the case of `c1ccc2sc(C3(N4CCCCC4)CCCCC3)cc2c1` it was 10 nM.
In the case of `CN(C)C/C=C(\c1cccnc1)c1cccc(Br)c1`, the affinity corresponds to a Ki of 11200 nM.
On the same count and under the same terms, in the case of `C[C@@H]1CN(CCCn2c3ccccc3c3ccccc32)C[C@H](C)N1` [RIMCAZOLE] it was 105 nM.
Compound `COC(=O)C[C@@H]1C2C[C@H](Cc3ccccc3)C(C[C@@H]1Cc1ccccc1)N2C` (stereo not given in full) gave a Ki of 3090 nM. This Ki lies about 29-fold higher than the previous one.
For the compound `CN1[C@@H]2CC[C@H]1C[C@@H](OC(c1ccccc1)c1ccc(Cl)c(Cl)c1)C2` (stereo not given in full), the Ki is 21.4 nM.
Take `COC(=O)/C=C/CC[C@@H]1C2CCC(C[C@@H]1c1ccccc1)N2C` (stereo not given in full): the affinity, expressed as Ki, was 20 nM.
On to `COc1ccc(C(O[C@H]2C[C@H]3CC[C@@H](C2)N3C)c2ccccc2)cc1` (stereo not given in full), for which the Ki is 79.4 nM.
`CCCC[C@H]1CC2[C@@H](CC(=O)OC)[C@@H](Cc3ccccc3)CC1N2C` (stereo not given in full): the affinity corresponds to a Ki of 8510 nM.
`COC(=O)CC[C@@H]1C2CCC(C[C@@H]1c1ccccc1)N2C` (stereo not given in full): the Ki is 22.9 nM. This Ki lies about 370-fold lower than the previous one.
`COC(=O)C[C@@H]1C2C[C@H](C)C(C[C@@H]1Cc1ccccc1)N2C` (stereo not given in full) had a Ki of 214 nM.
Still for that read-out and setting: then `CN1C2CCC1[C@@H](CCC(=O)c1ccccc1)[C@@H](c1ccccc1)C2` (stereo not given in full), with 28.2 nM; and `CN1C2CCC1[C@@H](CCCO)[C@@H](c1ccccc1)C2` (stereo not given in full), with 11 nM.
The compound `COC(=O)[C@@H]1C2CC[C@H](C[C@@H]1c1ccc(C)cc1)N2C` had a Ki of 5.01 nM.
On to `COc1ccccc1OC(CCN)c1ccccc1` (stereo not given), for which the Ki is 562 nM. Against the preceding compound, the Ki is about 110-fold higher.
Still for that read-out and setting: then `CC(C)OC(=O)[C@@H]1C2CC[C@H](C[C@@H]1c1ccc(I)cc1)N2C`, with 3.98 nM; and `CN1[C@@H]2CC[C@H]1C[C@@H](OC(c1ccccc1)c1cccc(C(F)(F)F)c1)C2` (stereo not given in full), with 191 nM; and `CC(=O)[C@@H]1C2CCC(C[C@@H]1OC(=O)c1ccccc1)N2C` (stereo not given in full), with 191 nM.
With `CCC(=O)[C@@H]1C2CCC(C[C@@H]1OC(=O)c1ccccc1)N2C` (stereo not given in full), the Ki is 309 nM.
The same measure, in the same setting: then `COc1ccc2c(c1)CN(C)CC2c1ccc(Cl)c(Cl)c1` (stereo not given) [DICLOFENSINE], with 7.08 nM; and `CC(NC(C)(C)C)C(=O)c1cccc(Cl)c1` (stereo not given) [BUPROPION], with 372 nM.
`O=C(OCCN1CCOCC1)C1(c2ccccc2)CCCCC1` gave a Ki of 5370 nM.
Same read-out and setting: in the case of `CN1C2CCC1[C@@H](/C=C/CO)[C@@H](c1ccccc1)C2` (stereo not given in full) it was 16.2 nM.
Take `COC(=O)[C@@H]1C2CC[C@H](C[C@@H]1c1ccc(I)cc1)N2C`: affinity was put at a Ki of 2.09 nM.
`CN1C2CCC1[C@@H](CCCc1ccccc1)[C@@H](c1ccccc1)C2` (stereo not given in full) gave an inhibition constant Ki of 16.2 nM.
For `CN1[C@@H]2CC[C@H]1C[C@@H](OC(c1ccccc1)c1ccccc1N)C2` (stereo not given in full) [AMINOBENZTROPINE], the Ki is 1860 nM.
Compound `COC(=O)CCCC[C@@H]1C2CCC(C[C@@H]1c1ccccc1)N2C` (stereo not given in full) had an inhibitory constant (Ki) of 30.2 nM.
Compound `COC(=O)[C@@H]1C2CC[C@H](C[C@@H]1c1ccccc1)N2C` had a Ki of 87.1 nM. This Ki is about 2.9-fold higher than that of the compound before.
Compound `COC(=O)C1C2CC[C@H](C[C@@H]1c1ccc(Cl)cc1)N2C` (stereo not given in full) showed a Ki of 2 nM. Compared with the last compound, the Ki is about 44-fold lower.
Consider `COC(=O)/C=C/[C@@H]1C2CCC(C[C@@H]1c1ccccc1)N2C` (stereo not given in full), for which the affinity corresponds to a Ki of 21.9 nM. This Ki lies about 11-fold higher than the previous one.
With `NC12CCC(c3ccccc3)(CC1)CC2`, affinity was put at a Ki of 83.2 nM.
`COC(=O)CC(c1ccccc1)C1CCCCN1` (stereo not given) showed a Ki of 186 nM.
